Measured values as given in ChEMBL document CHEMBL1134691, “3-Phenyl-5-acyloxymethyl-2H,5H-furan-2-ones: synthesis and biological activity of a novel group of potential antifungal drugs” (2001).

What was measured:
Pichia kudriavzevii [1] = experiment: Inhibition of Candida krusei E28 growth for 24 hours in vitro.; assay type: functional; settings: Pichia kudriavzevii, 24 h; read-out: MIC
Procedure, shortened: (§1)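 NCCLS M27-A broth microdilution in RPMI 1640 with L-glutamine and 0.165 M MOPS, pH 7.0. Isolates kept on Sabouraud dextrose agar. Inoculum 5 × 10^3 cfu/mL final. Compounds were diluted in DMSO (≤2% final) and tested in 2-fold dilutions of 1000–0.24 µmol/L. Incubation at 35 °C, OD540 read at 24 and 48 h. MIC = 80% growth inhibition versus control; assays run twice in duplicate.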

Nakaseomyces glabratus [2] = experiment: Inhibition of Candida glabrata 20/I growth for 24 hours in vitro.; assay type: functional; settings: Nakaseomyces glabratus, 24 h; read-out: MIC; procedure, shortened: as §1
Aspergillus fumigatus [3] = experiment: Inhibition of Aspergillus fumigatus 231 growth for 24 hours in vitro.; assay type: functional; settings: Aspergillus fumigatus, 24 h; read-out: MIC
Procedure, shortened: (§2)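 Filamentous isolates tested by microdilution per NCCLS M27-A in RPMI 1640 plus L-glutamine, buffered with 0.165 M MOPS to pH 7.0. Final inoculum 5 × 10^3 cfu/mL. Compounds in DMSO (final ≤2%), 2-fold series over 1000–0.24 µmol/L. Plates held at 35 °C and read visually after 24 and 48 h. MIC taken as 80% inhibition of control growth; determined twice in duplicate.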

Candida parapsilosis [4] = experiment: Inhibition of Candida parapsilosis ATCC 22019 growth for 24 hours in vitro.; assay type: functional; settings: Lodderomyces parapsilosis, ATCC 22019, 24 h; read-out: MIC; procedure, shortened: as §1
Candida albicans [5] = experiment: Inhibition of Candida albicans ATCC 90028 for 24 hours in vitro.; assay type: functional; settings: Candida albicans, ATCC 90028, 24 h; read-out: MIC; procedure, shortened: as §1
Clavispora lusitaniae [6] = experiment: Inhibition of Candida lusitaniae 2446/I growth for 24 hours in vitro.; assay type: functional; settings: Clavispora lusitaniae, 24 h; read-out: MIC; procedure, shortened: as §1
Candida tropicalis [7] = experiment: Inhibition of Candida tropicalis 156 growth for 24 hours in vitro.; assay type: functional; settings: Candida tropicalis, 24 h; read-out: MIC; procedure, shortened: as §1
Pichia kudriavzevii [8] = experiment: Inhibition of Candida krusei ATCC 6258 growth for 24 hours in vitro.; assay type: functional; settings: Pichia kudriavzevii, ATCC 6258, 24 h; read-out: MIC; procedure, shortened: as §1
Candida albicans [9] = experiment: Inhibition of Candida albicans ATCC 44859 growth for 48 hours in vitro.; assay type: functional; settings: Candida albicans, ATCC 44859, 48 h; read-out: MIC; procedure, shortened: as §1
Candida tropicalis [10] = experiment: Inhibition of Candida tropicalis 156 growth for 48 hours in vitro.; assay type: functional; settings: Candida tropicalis, 48 h; read-out: MIC; procedure, shortened: as §1
Trichosporon beigelii [11] = experiment: Inhibition of Trichosporon beigelli 1188 for 48 hours in vitro.; assay type: functional; settings: Trichosporon beigelii, 48 h; read-out: MIC
Procedure, shortened: (§3)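 Microdilution following NCCLS M27-A. Medium: RPMI 1640 with L-glutamine, 0.165 M MOPS, pH 7.0. Final inoculum 5 × 10^3 cfu/mL. Compounds dissolved in DMSO, final ≤2%, serially halved from 1000 to 0.24 µmol/L. Incubated at 35 °C and read at 24 and 48 h. MIC defined as 80% inhibition of control growth; run twice in duplicate.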

Clavispora lusitaniae [12] = experiment: Inhibition of Candida lusitaniae 2446/I growth for 48 hours in vitro.; assay type: functional; settings: Clavispora lusitaniae, 48 h; read-out: MIC; procedure, shortened: as §1
[13] = Inhibition of Trichophyton mentagrophytes 445 growth for 72 hours in vitro.; assay type: functional, Arthroderma benhamiae; settings: Trichophyton benhamiae, 72 h; read-out: MIC
Procedure, shortened: (§4)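 Dermatophyte grown in MOPS-buffered (0.165 M, pH 7.0) RPMI 1640 containing L-glutamine, in an M27-A microdilution format. Inoculum 5 × 10^3 cfu/mL final. Compounds from DMSO stocks (≤2% final), 2-fold dilutions 1000–0.24 µmol/L. Incubated at 35 °C, growth judged visually at 72 and 120 h. MIC endpoint is 80% inhibition relative to control; measured twice in duplicate.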

Lichtheimia corymbifera [14] = experiment: In vitro inhibition of Absidia corymbifera 272 growth for 48 hours.; assay type: functional; settings: Lichtheimia corymbifera, 48 h; read-out: MIC; procedure, shortened: as §2
Candida parapsilosis [15] = experiment: Inhibition of Candida parapsilosis ATCC 22019 growth for 48 hours in vitro.; assay type: functional; settings: Lodderomyces parapsilosis, ATCC 22019, 48 h; read-out: MIC; procedure, shortened: as §1
Nakaseomyces glabratus [16] = experiment: Inhibition of Candida glabrata 20/I growth for 48 hours in vitro.; assay type: functional; settings: Nakaseomyces glabratus, 48 h; read-out: MIC; procedure, shortened: as §1
Candida albicans [17] = experiment: Inhibition of Candida albicans ATCC 90028 for 48 hours in vitro.; assay type: functional; settings: Candida albicans, ATCC 90028, 48 h; read-out: MIC; procedure, shortened: as §1
[18] = Inhibition of Trichophyton mentagrophytes 445 growth for 120 hours in vitro.; assay type: functional, Arthroderma benhamiae; settings: Trichophyton benhamiae, 120 h; read-out: MIC; procedure, shortened: as §4
Pichia kudriavzevii [19] = experiment: Inhibition of Candida krusei ATCC 6258 growth for 48 hours in vitro.; assay type: functional; settings: Pichia kudriavzevii, ATCC 6258, 48 h; read-out: MIC; procedure, shortened: as §1
Pichia kudriavzevii [20] = experiment: Inhibition of Candida krusei E28 growth for 48 hours in vitro.; assay type: functional; settings: Pichia kudriavzevii, 48 h; read-out: MIC; procedure, shortened: as §1
Lichtheimia corymbifera [21] = experiment: In vitro inhibition of Absidia corymbifera 272 growth for 24 hours.; assay type: functional; settings: Lichtheimia corymbifera, 24 h; read-out: MIC; procedure, shortened: as §2
Aspergillus fumigatus [22] = experiment: Inhibition of Aspergillus fumigatus 231 growth for 48 hours in vitro.; assay type: functional; settings: Aspergillus fumigatus, 48 h; read-out: MIC; procedure, shortened: as §2
Trichosporon beigelii [23] = experiment: Inhibition of Trichosporon beigelli 1188 for 24 hours in vitro.; assay type: functional; settings: Trichosporon beigelii, 24 h; read-out: MIC; procedure, shortened: as §3
Candida albicans [24] = experiment: Inhibition of Candida albicans ATCC 44859 growth for 24 hours in vitro.; assay type: functional; settings: Candida albicans, ATCC 44859, 24 h; read-out: MIC; procedure, shortened: as §1

Measured: MIC

O=C1OC(CO)C=C1c1ccc(Cl)c(Cl)c1 (centres undefined)
15.6 µM: [13] | [18]
> 1000 µM: Trichosporon beigelii [11]
125 µM: Pichia kudriavzevii [1] | Clavispora lusitaniae [6] | Lichtheimia corymbifera [14] | Lichtheimia corymbifera [21]
500 µM: Candida tropicalis [10] | Candida parapsilosis [15] | Candida albicans [17] | Trichosporon beigelii [23]
62.5 µM: Nakaseomyces glabratus [2] | Aspergillus fumigatus [3] | Nakaseomyces glabratus [16] | Candida albicans [24]
250 µM: all other assays above
